The nature of data set [1]: Inhibitory constant against Adenosine A2A receptor using [3H]SCH-58261 as radio ligand. More on the design: species or system Homo sapiens. In a few lines:
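Radioligand binding at the adenosine A2A receptor, run in duplicate; Ki reported as the mean of the duplicates.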

Data set [2] has as its target hERG (KCNH2) (Homo sapiens, UniProt Q12809). Kind of data set: Percent inhibition of hERG by rubidium efflux FLIPR assay at concentration of 5 ug/mL. It counts as toxicity. Background: The hERG channel carries a current that helps repolarise heart muscle cells.
Data set [3] deals with Rattus norvegicus. Description: Percent reduction of cataleptic effect in rat upon dosing at 3 mg/kg; 23/47. It counts as functional. More on the design: scale not given: the % may be the effect or the level left.
The test system of data set [4] is Rattus norvegicus. Description: Percent reduction of cataleptic effect in rat upon dosing at 3 mg/kg; 55/40. Further details: scale not given: the % may be the effect or the level left; call rule not given here. It counts as functional.
The subject of data set [5] is Rattus norvegicus. Description: Percent reduction of cataleptic effect in rat upon dosing at 3 mg/kg; 34/43. It counts as functional. Further details: scale not given: the % may be the effect or the level left.
The subject of data set [6] is Rattus norvegicus. Description: Percent reduction of cataleptic effect in rat upon dosing at 3 mg/kg; 23/32. It counts as functional. More on the design: scale not given: the % may be the effect or the level left.
The test system of data set [7] is Rattus norvegicus. Kind of data set: Percent reduction of cataleptic effect in rat upon dosing at 3 mg/kg; 45/20. Further details: scale not given: the % may be the effect or the level left. It counts as functional.
In data set [8] the test system is Rattus norvegicus. Kind of data set: Percent reduction of cataleptic effect in rat upon dosing at 3 mg/kg; 28/0. It counts as functional. More on the design: scale not given: the % may be the effect or the level left.
Data set [9] has as its system Rattus norvegicus. Kind of data set: Percent reduction of cataleptic effect in rat upon dosing at 3 mg/kg; 36/59. It counts as functional. Further details: scale not given: the % may be the effect or the level left.
For data set [10], the system named is Rattus norvegicus. Kind of data set: Percent reduction of cataleptic effect in rat upon dosing at 3 mg/kg; 19/46. It counts as functional. Further details: scale not given: the % may be the effect or the level left.
Data set [11] has as its system Rattus norvegicus. Kind of data set: Percent reduction of cataleptic effect in rat upon dosing at 3 mg/kg; 10/12. It counts as functional. Further details: scale not given: the % may be the effect or the level left.
Data set [12] deals with Rattus norvegicus. Kind of data set: Percent reduction of cataleptic effect in rat upon dosing at 3 mg/kg; 0/23. It counts as functional. More on the design: scale not given: the % may be the effect or the level left.
The subject of data set [13] is Rattus norvegicus. Description: Percent reduction of cataleptic effect in rat upon dosing at 3 mg/kg; 13/13. Further details: scale not given: the % may be the effect or the level left. It counts as functional.

Each structure is given as a SMILES string.

By Ki is commonly meant the equilibrium dissociation constant of an inhibitor or competing ligand from its target. By inhibition is commonly meant the drop in the measured response relative to a control, in per cent.

Sequence of hERG (KCNH2) (Q12809 whole entry): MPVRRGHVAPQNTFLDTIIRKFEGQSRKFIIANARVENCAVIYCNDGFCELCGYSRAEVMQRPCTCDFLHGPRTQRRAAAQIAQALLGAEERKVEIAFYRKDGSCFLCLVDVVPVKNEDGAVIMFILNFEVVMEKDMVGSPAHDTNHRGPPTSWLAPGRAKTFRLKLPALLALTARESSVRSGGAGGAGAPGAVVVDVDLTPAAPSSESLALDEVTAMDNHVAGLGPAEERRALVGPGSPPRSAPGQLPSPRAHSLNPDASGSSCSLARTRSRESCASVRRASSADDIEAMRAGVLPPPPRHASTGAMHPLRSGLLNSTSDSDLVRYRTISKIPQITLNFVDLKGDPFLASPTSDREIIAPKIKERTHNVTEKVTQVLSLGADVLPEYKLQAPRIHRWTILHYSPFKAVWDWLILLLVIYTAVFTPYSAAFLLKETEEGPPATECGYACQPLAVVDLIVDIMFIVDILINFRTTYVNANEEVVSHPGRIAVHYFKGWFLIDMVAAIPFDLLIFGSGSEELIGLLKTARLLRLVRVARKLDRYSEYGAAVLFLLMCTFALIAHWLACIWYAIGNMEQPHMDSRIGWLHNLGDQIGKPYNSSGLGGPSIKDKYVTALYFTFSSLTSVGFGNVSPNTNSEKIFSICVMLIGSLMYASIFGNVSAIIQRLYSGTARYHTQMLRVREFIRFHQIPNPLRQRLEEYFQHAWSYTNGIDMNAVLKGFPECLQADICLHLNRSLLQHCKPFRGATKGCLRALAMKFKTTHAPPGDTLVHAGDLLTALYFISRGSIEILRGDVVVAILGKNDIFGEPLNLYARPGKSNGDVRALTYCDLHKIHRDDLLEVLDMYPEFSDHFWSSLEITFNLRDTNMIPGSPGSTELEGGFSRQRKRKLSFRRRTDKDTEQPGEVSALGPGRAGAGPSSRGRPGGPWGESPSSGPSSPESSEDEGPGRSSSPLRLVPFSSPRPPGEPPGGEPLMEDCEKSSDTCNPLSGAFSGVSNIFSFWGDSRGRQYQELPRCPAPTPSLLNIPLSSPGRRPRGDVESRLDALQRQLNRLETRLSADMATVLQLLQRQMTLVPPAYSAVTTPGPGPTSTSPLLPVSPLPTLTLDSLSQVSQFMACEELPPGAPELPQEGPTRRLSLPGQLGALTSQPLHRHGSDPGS

`Nc1nc(-c2cccc(N3CCN(C(=O)CN4CCOCC4)CC3)c2)cc2nc(-c3ccco3)nn12` had a Ki in data set [1] of 0.5 nM. The inhibition at 5 ug/mL in [2] turned out to be 5%. Besides, the Activity in [3] worked out at 47%.

With `COCCOc1cccc(N2CCN(Cc3cccc(-c4cc5nc(-c6ccco6)nn5c(N)n4)c3)CC2)c1`, the inhibition at 5 ug/mL in [2] was 68%.

In data set [4], `COCCOc1ccc(N2CCN(c3cccc(-c4cc5nc(-c6ccco6)nn5c(N)n4)c3)CC2)cc1` had an Activity of 55%. Further, the Ki in data set [1] came out at 1 nM. The inhibition at 5 ug/mL in [2] is listed as -4% (not active).

In data set [1], `CCCCOC(=O)N1CCN(c2cccc(-c3cc4nc(-c5ccco5)nn4c(N)n3)c2)CC1` showed a Ki of 0.5 nM. The compound also had an Activity in data set [5] of 43%. The inhibition at 5 ug/mL in [2] is on record as -3% (not active).

`Nc1nc(-c2cccc(N3CCN(CCN4CCOCC4)CC3)c2)cc2nc(-c3ccco3)nn12` had an inhibitory constant (Ki) in data set [1] of 1.3 nM. Also, the Activity in data set [6] was 32%. Moreover, the inhibition at 5 ug/mL in data set [2] turned out to be 13%.

`Nc1nc(-c2cccc(N3CCC4(CC3)OCCO4)c2)cc2nc(-c3ccco3)nn12` gave an Activity in [7] of 45%. In data set [1], this compound had a Ki of 0.4 nM. Moreover, the inhibition at 5 ug/mL in data set [2] was 8%.

Compound `CC1CN(CC(=O)N2CCN(c3cccc(-c4cc5nc(-c6ccco6)nn5c(N)n4)c3)CC2)CCO1` (stereo not drawn) yielded a Ki in [1] of 0.8 nM. Further, the Activity in data set [8] is recorded as 28%. In data set [2], the inhibition at 5 ug/mL is given as -3% (not active).

The compound `Nc1nc(-c2cccc(N3CCNCC3)c2)cc2nc(-c3ccco3)nn12` had a Ki in [1] of 5.7 nM.

For the compound `Nc1nc(-c2cccc(N3CCC(=O)CC3)c2)cc2nc(-c3ccco3)nn12`, the inhibitory constant (Ki) in [1] was 1.3 nM.

With `Nc1nc(-c2cccc(CO)c2)cc2nc(-c3ccco3)nn12`, in [2], the inhibition at 5 ug/mL stood at 15%.

Take `Nc1nc(-c2cccc(N3CCC(N4CCOCC4)CC3)c2)cc2nc(-c3ccco3)nn12`: the Activity in data set [9] is listed as 59%. The Ki in data set [1] is 0.8 nM. In addition, the inhibition at 5 ug/mL in data set [2] worked out at 1%.

`COCCOc1cccc(N2CCN(c3cccc(-c4cc5nc(-c6ccco6)nn5c(N)n4)c3)CC2)c1` registered a Ki in [1] of 2.3 nM. In addition, the inhibition at 5 ug/mL in [2] came to 3%. The compound further yielded an Activity in data set [10] of 46%.

In data set [1], `CC(C)(C)CNC1CCN(c2cccc(-c3cc4nc(-c5ccco5)nn4c(N)n3)c2)CC1` showed a Ki of 18 nM. Moreover, in data set [11], the Activity is 12%. Moreover, the inhibition at 5 ug/mL in data set [2] was determined as 9%.

In data set [1], `CC(C)OC(=O)N1CCN(c2cccc(-c3cc4nc(-c5ccco5)nn4c(N)n3)c2)CC1` gave a Ki of 1 nM. Moreover, the inhibition at 5 ug/mL in data set [2] was determined as 8%. The same compound showed an Activity in data set [12] of 23%.

On to `COCCOc1ccc(N2CCN(Cc3cccc(-c4cc5nc(-c6ccco6)nn5c(N)n4)c3)CC2)cc1`, for which the inhibition at 5 ug/mL in data set [2] turned out to be 81%.

With `CC(C)S(=O)(=O)N1CCN(c2cccc(-c3cc4nc(-c5ccco5)nn4c(N)n3)c2)CC1`, the Activity in data set [13] was determined as 13%. In [1], this compound had a Ki of 0.5 nM. In addition, the inhibition at 5 ug/mL in data set [2] came to 10%.

Source of the values: ChEMBL document CHEMBL1142768, “2-(2-Furanyl)-7-phenyl[1,2,4]triazolo[1,5-c]pyrimidin-5-amine analogs as adenosine A2A antagonists: the successful reduction of hERG activity. Part 2” (Bioorg Med Chem Lett, 2005).
